In ChEMBL document CHEMBL1128389, “Thiadiazole derivatives: highly potent and specific HIV-1 reverse transcriptase inhibitors” (J Med Chem, 1995) one finds CC50, EC50 and Selectivity index data, which are given here for 13 compounds.

Assay [1] concerns MT4. The experiment in a line: Cytotoxic concentration based on the reduction of viability of mock-infected cells. Format: functional. The note with it: Homo sapiens. The gist of the method:
(§1)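 Mock-infected MT-4 cells; viable cell number determined by MTT method; CC50 = concentration giving 50% reduction of viability.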

Assay [2] concerns MT4. Put plainly: Compound was evaluated for the inhibition of HIV-1 induced CPE (HTLV-III B strain ) replication in MT-4 cells. The settings on record: Homo sapiens. Format: functional, cell-based. Put shortly:
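HIV-1 strain HTLV-IIIB in MT-4 cells; EC50 = concentration giving 50% inhibition of virus-induced cytopathic effect; viable cells counted by MTT method.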

Assay [3] is described as follows: Selectivity index is the ratio of CC50 and EC50 in MT-4 cells. Format: functional, MT4. The gist of the method: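 MT-4 cells; selectivity index = CC50 (MTT viability of mock-infected cells) divided by EC50 (inhibition of HIV-1-induced cytopathic effect).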
The species named for assay [4] is Homo sapiens. Put plainly: (§2) Selectivity index is the ratio of CC50 and EC50 in peripheral blood lymphocytes (PBL). The assay is classed as functional. Put shortly: (§3)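 HIV-1 strain HTLV-IIIB in peripheral blood lymphocytes. EC50 is 50% reduction of p24 antigen in culture supernatant. CC50 is 50% loss of viability in mock-infected cells, with viable cells counted by MTT. Index = CC50/EC50.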

Assay [5] relates to MT4. The experiment in a line: Compound was evaluated for the inhibition of HIV-2 induced CPE (LAV-2EHO strain ) replication in MT-4 cells. The assay is classed as functional, cell-based. The settings on record: Homo sapiens.
Assay [6] has as its system MT4. The experiment in a line: Selectivity index is the ratio of CC50 and EC50 in MT-4 cells. The assay is classed as functional, Homo sapiens. The gist of the method:
(§4)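 HIV-1 strain HTLV-IIIB in MT-4 cells. EC50 is 50% inhibition of virus-induced cytopathic effect. CC50 is 50% loss of viability in mock-infected cells. Viable cells were counted by the MTT method. Index = CC50/EC50.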

Assay [7] relates to MT4. The experiment in a line: Cytotoxic concentration based on the reduction of viability of mock-infected MT-4 cells. Format: functional. The note with it: Homo sapiens. The gist of the method:
as §1

Assay [8] relates to MT4. Put plainly: Cytotoxic concentration based on the reduction of viability of mock-infected MT-4 cells. The assay is classed as functional. The settings on record: Homo sapiens. Put shortly: as §1
The nature of assay [9]: Selectivity index is the ratio of CC50 and EC50 MT-4 cells. Format: functional, MT4. Put shortly:
as §4

The species named for assay [10] is Homo sapiens. Put plainly: Cytotoxic concentration based on the reduction of viability of mock-infected peripheral blood lymphocytes (PBL). Format: functional. The gist of the method:
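Mock-infected peripheral blood lymphocytes; CC50 = concentration giving 50% reduction in viability, viable cells measured by MTT method.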

A short description of assay [11]: as §2. The assay is classed as functional. Put shortly: as §3
The species named for assay [12] is Homo sapiens. The experiment in a line: Cytotoxic concentration based on the reduction of viability of mock-infected peripheral blood lymphocytes (PBL). The assay is classed as functional. Put shortly:
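Mock-infected peripheral blood lymphocytes; viable cell number determined by MTT method; CC50 is the concentration giving 50% reduction of viability.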

The species entered for assay [13] is Homo sapiens. Put plainly: Compound was evaluated for the inhibition of HIV-1 (HTLV-III B strain ) replication in peripheral blood lymphocytes (PBL), measured as p24 antigen reduction.
Assay [14] has as its system MT4. Put plainly: Compound was evaluated for the inhibition of HIV-1 induced CPE (HTLV-III B strain ) replication in MT-4 cells. The assay is classed as functional, cell-based. The settings on record: Homo sapiens. Put shortly: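 HTLV-IIIB strain of HIV-1 in MT-4 cells; activity read as inhibition of virus-induced cytopathic effect, viable cells counted by MTT method; EC50 is the 50% effective concentration.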

For orientation: CC50 means the concentration at which the toxic effect on the cells reaches its halfway point. A lower CC50 goes with greater toxicity to the cells. In general, EC50 refers to the concentration giving half of the maximal effect. A lower EC50 goes with greater potency. `CN(C)C(=O)Oc1nsnc1-c1ccccc1` yielded a CC50 with MT4 [1] of 183 µM. The same compound came in with a concentration for a half-maximal effect (EC50) in the assay on MT4 [2] of 23 µM. Further, the Selectivity index in assay [3] amounted to 8.

The compound `CN(C)C(=O)Oc1cnsn1` came in with a CC50 in the assay with MT4 [1] of 560 µM. In the assay with MT4 [2], this compound returned an EC50 greater than 560 µM. Besides, in assay [3], the Selectivity index is given as less than 1.

As to `CCCN(C)C(=O)Oc1nsnc1-c1c(Cl)cccc1Cl`, the Selectivity index in the assay filed under Homo sapiens [4] is 37500; in the assay on MT4 [6] it was less than 1; in assay [9], 10077. Also, the EC50 in the assay on MT4 [2] is 0.013 µM; in the assay on MT4 [5] it was greater than 131 µM. In addition, the CC50 with MT4 [7] was determined as 131 µM; with MT4 [8], 131 µM; in the assay filed under Homo sapiens [10] it was 150 µM.

The compound `CCCCN(C)C(=O)Oc1nsnc1-c1c(Cl)cccc1Cl` returned a CC50 in the assay on MT4 [1] of 29 µM. Besides, the midpoint of the response with MT4 [2], the EC50, lay at 0.039 µM. In assay [3], the Selectivity index turned out to be 744.

As for `Cc1ccnc2c1NC(=O)c1cccnc1N2C1CC1` [NEVIRAPINE], in the assay on MT4 [1], the CC50 was determined as 290 µM. For the same compound, it took 0.073 µM to reach a half-maximal effect in the assay with MT4 [2] (EC50). Further, the Selectivity index in [3] is 3973.

For the compound `Cc1cn([C@H]2C[C@H](N=[N+]=[N-])[C@@H](CO)O2)c(=O)[nH]c1=O` [ZIDOVUDINE], the values for the 50% cytotoxic concentration (CC50) with MT4 [1] and in the assay listed under Homo sapiens [12] were 3.2 µM and 83 µM, respectively. The Selectivity index in [11] was 27667. The EC50 with MT4 [2] is 0.004 µM; in the assay listed under Homo sapiens [13] it was 0.003 µM.

In turn, `Oc1nsnc1-c1c(Cl)cccc1Cl` showed a CC50 with MT4 [1] of 221 µM. In the assay with MT4 [14], this compound returned a half-maximal effective concentration (EC50) of 212 µM. The Selectivity index in assay [3] is on record as less than 1.

`CCCCCCN(C)C(=O)Oc1nsnc1-c1c(Cl)cccc1Cl`: the midpoint of cytotoxicity in the assay on MT4 [1], the CC50, lay at 16 µM. In the assay on MT4 [2], this compound yielded a concentration for a half-maximal effect (EC50) of 0.1 µM. Further, in assay [3], the Selectivity index turned out to be 160.

On to `CCN(C)C(=O)Oc1nsnc1-c1c(Cl)cccc1Cl`, for which, in the assay with MT4 [1], the CC50 is 136 µM. Besides, the EC50 with MT4 [2] stood at 0.039 µM. For the same compound, the Selectivity index in assay [3] is given as 3487.

In turn, `CN(C)C(=O)Oc1nsnc1-c1ccccc1Cl` had a CC50 with MT4 [1] of 161 µM. Also, in the assay with MT4 [2], the EC50 is 0.32 µM. Moreover, in [3], the Selectivity index is 503.

Consider `Cc1nsnc1OC(=O)N(C)C`, for which, in the assay on MT4 [1], the midpoint of cytotoxicity, the CC50, lay at 535 µM. Moreover, the EC50 in the assay on MT4 [2] is greater than 535 µM. Besides, the Selectivity index in assay [3] is listed as less than 1.

Turning to `CC(=O)c1ccc(C)cc1NC(C(N)=O)c1c(Cl)cccc1Cl` (centres undefined) [LOVIRIDE], the cytotoxic concentration (CC50) in the assay on MT4 [1] came out at 137 µM; in the assay listed under Homo sapiens [12] it was 48 µM. In addition, the Selectivity index in assay [11] worked out at 436; in [3], 22833. Further, the half-maximal effective concentration (EC50) in the assay with MT4 [2] is 0.006 µM; in the assay listed under Homo sapiens [13] it was 0.11 µM.

`CN(C)C(=O)Oc1nsnc1-c1c(Cl)cccc1Cl` yielded a CC50 in the assay on MT4 [1] of 145 µM. Moreover, in the assay with MT4 [2], a half-maximal effect (EC50) was put at 0.24 µM. Further, in assay [3], the Selectivity index is recorded as 604.
